# Measurements of several laboratories.
# Lines come from different studies, so protocols differ.
# Target: Receptor tyrosine-protein kinase erbB-4 (ERBB4, Homo sapiens, UniProt Q15303)
SMILES,test,setting,remaining binding [%]
C[C@@H]1CCN(c2nccc(-c3cnn4ncccc34)n2)C1,binding,1 µM,79
CN(C)C(=O)Cn1cc(-c2nc(C3(c4ccc(-c5cnc(N)nc5)cc4)CC3)no2)cn1,"cell-free assay, competition with immobilised ligand",1 µM,100
Cc1cnn2ncc(-c3ccnc(N(C)C)n3)c2c1,binding,1 µM,65
COc1ccc2c(O[C@@H]3C[C@H]4C(=O)N[C@]5(C(=O)O)CC5/C=C\CCCCC[C@H](NC(=O)OC5CCCC5)C(=O)N4C3)cc(-c3csc(NC(=O)C(C)C)n3)nc2c1C (stereo partly shown),"cell-free assay, competition with immobilised ligand",1 µM,100
c1cnn2ncc(-c3ccnc(N4CCC45COC5)n3)c2c1,binding,1 µM,76
COc1ccc2c(c1)O[C@H](c1ccc(OC)c(OC)c1)C[C@@H]2NC(=O)C1(c2ccc3c(c2)OC(F)(F)O3)CC1,"cell-free assay, competition with immobilised ligand",1 µM,94
CCN1CCN(Cc2ccc(C(=O)Nc3ccc(C)c(Oc4ccc5c(c4)CC(=O)N5)c3)cc2C(F)(F)F)CC1,"binding, competition with immobilised ligand",1 µM,100
C[C@H](NC(=O)c1cnc2n1[C@](C)(Cc1ccc(C#N)cc1)C(=O)N2c1cc(Cl)c(F)c(Cl)c1)C(=O)NC1(c2ccccn2)CC1,"cell-free assay, competition with immobilised ligand",1 µM,100
COc1cnc(Nc2cccc(S(N)(=O)=O)c2)nc1N1CCN(c2ccccc2)CC1,"binding, competition with immobilised ligand",1 µM,86
O=C(c1ccc(Nc2ncc(Cl)c(-c3cc4ccccc4s3)n2)cc1)N1CCC(N2CCCC2)CC1,"binding, competition with immobilised ligand",1 µM,98
Cc1noc([C@H]2C[C@@H](c3ccc(C(F)(F)F)cc3)CN(C(=O)N3CCS(=O)(=O)C3)C2)n1,"cell-free assay, competition with immobilised ligand",1 µM,100
N[C@H]1CCN(c2nccc(-c3cnn4ncccc34)n2)C1,binding,1 µM,84
Cc1cnc(Nc2ccc(C(=O)N3CCC(N4CCCC4)CC3)cc2)nc1-c1cc2ccccc2s1,"binding, competition with immobilised ligand",1 µM,84
F[C@@H]1CCN(c2nccc(-c3cnn4ncccc34)n2)C1,binding,1 µM,82
COc1ncc2cc3ccccc3nc2c1C#N,"cell-free assay, competition with immobilised ligand",5 µM,96
O=C(NCCCN1CCOCC1)c1ccc(Nc2ncc(Cl)c(-c3ccc(Cl)s3)n2)cc1,"binding, competition with immobilised ligand",1 µM,100
c1cncc(-c2cccc(Nc3nccc(NC4CCCCC4)n3)c2)c1,"binding, competition with immobilised ligand",10 µM,85
C[C@@H](c1ccc(-n2cnc3c(N)ncnc32)cc1)N1CCc2nn(C)c(Cc3ccccc3)c2C1=O,"binding, competition with immobilised ligand",0.1 µM,73
C=CC(=O)N1CCC(C(=O)NCC(=O)N2CCN(c3nc(-c4cnc(N)nc4C(F)F)nc(N4CCOCC4)n3)CC2)CC1,"binding, competition with immobilised ligand",1 µM,100
O=C(Nc1c[nH]nc1C(=O)NC1CCNCC1)c1cc(F)cc(F)c1,"binding, competition with immobilised ligand",1 µM,100
CN(C)c1nccc(-c2cnc3ncccn23)n1,binding,1 µM,89
CCCCN(CCCC)C(=O)CN1C[C@@H](c2cc(OC)c3c(c2)OCO3)[C@H](C(=O)O)[C@H]1CC(C)(C)CCC,"cell-free assay, competition with immobilised ligand",1 µM,95
